This passage reports Activity results from ChEMBL document CHEMBL4371014, “Novel Allosteric Ligands of γ-Aminobutyric Acid Transporter 1 (GAT1) by MS Based Screening of Pseudostatic Hydrazone Libraries” (J Med Chem, 2018).

In the experiment the target is Sodium- and chloride-dependent GABA transporter 1 (Mus musculus) (UniProt P31648). Briefly: Inhibition of NO711 binding to mouse GAT1 expressed in HEK293 cell membranes assessed as residual binding at 1 uM preincubated for 4 hrs followed by NO711 addition and measured after 40 mins by LC-ESI-MS/MS analysis relative to control. The method, boiled down:
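Single hydrazones formed in situ in the presence of mouse GAT1 from one aldehyde (1.0 µM) and hydrazine (200 µM). Formation ran 4 h, then NO711 MS marker was added for 40 min. Specifically bound NO711 was freed from the target and quantified by LC-ESI-MS/MS. Results are % remaining specific binding, means±SD of four replicates.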

With `COc1cc(C=O)cc(OC)c1O`, the Activity was 99%.

On to `COc1cc(F)ccc1-c1ccccc1C=O`, for which the Activity amounted to 101%.

Consider `COc1ccc(C=O)cc1`, for which the Activity was 98%.

Regarding `COc1ccc(F)cc1-c1ccccc1C=O`, the Activity stood at 108%.

In the case of `COc1cccc(F)c1-c1ccccc1C=O`, the Activity is 112%.

As to `COc1ccccc1C=O`, the Activity stood at 108%.

On to `Cc1ccc(-c2cccc(C=O)c2)cc1`, for which the Activity worked out at 104%.

Consider `Cc1ccc(-c2ccsc2C=O)c(C)c1`, for which the Activity was determined as 124%.

In the case of `Cc1ccc(-c2ccsc2C=O)cc1`, the Activity came to 109%.

On to `Cc1cccc2cc(C=O)c(Cl)nc12`, for which the Activity came to 103%.

`Cc1ccccc1-c1ccsc1C=O`: the Activity turned out to be 93%.

Turning to `Cc1ccsc1-c1ccccc1C=O`, the Activity is 105%.

For the compound `Cc1ccsc1-c1sc(C=O)cc1C`, the Activity came to 106%.

Take `Cn1c(C=O)ccc1-c1ccc(Cl)cc1`: the Activity was determined as 101%.

As for `Cn1cnnc1Sc1ccc(C=O)o1`, the Activity is 86%.

For `Nc1ncc(-c2ccccc2C=O)cn1`, the Activity turned out to be 121%.

As to `O=Cc1cc(Br)co1`, the Activity turned out to be 126%.

`O=Cc1ccc(-c2cc(C(F)(F)F)cc(C(F)(F)F)c2)o1`: the Activity is 103%.

Take `O=Cc1ccc(-c2cc(C(F)(F)F)ccc2Cl)o1`: the Activity is 88%.

Take `O=Cc1ccc(-c2ccc(Br)cc2)o1`: the Activity came to 97%.

Take `O=Cc1ccc(-c2ccc(C(F)(F)F)cc2Cl)o1`: the Activity came out at 98%.

On to `O=Cc1ccc(-c2ccc(Cl)cc2)o1`, for which the Activity was found to be 75%.

Take `O=Cc1ccc(-c2ccc(Cl)cc2)s1`: the Activity turned out to be 107%.

In the case of `O=Cc1ccc(-c2ccc(Cl)cc2Cl)o1`, the Activity came to 97%.

In the case of `O=Cc1ccc(-c2ccc(Cl)cc2F)o1`, the Activity is 97%.

As for `O=Cc1ccc(-c2ccc(Cl)cc2[N+](=O)[O-])o1`, the Activity was 72%.

For `O=Cc1ccc(-c2ccc(F)c(C(F)(F)F)c2)o1`, the Activity stood at 99%.

Consider `O=Cc1ccc(-c2cccc(C(F)(F)F)c2)o1`, for which the Activity came to 70%.

With `O=Cc1ccc(-c2cccc(Cl)c2)o1`, the Activity turned out to be 103%.

In the case of `O=Cc1ccc(-c2cccc3ccccc23)o1`, the Activity stood at 92%.

`O=Cc1ccc(-c2ccccc2)[nH]1`: the Activity is 98%.

In the case of `O=Cc1ccc(-c2ccccc2)o1`, the Activity stood at 82%.

As for `O=Cc1ccc(-c2ccccc2)s1`, the Activity is 112%.

For `O=Cc1ccc(-c2ccccc2Br)o1`, the Activity is 129%.

Turning to `O=Cc1ccc(-c2ccccc2C(F)(F)F)o1`, the Activity is 90%.

With `O=Cc1ccc(-c2ccccc2Cl)o1`, the Activity was 99%.

On to `O=Cc1ccc(-c2ccccc2OC(F)(F)F)o1`, for which the Activity was determined as 88%.

For the compound `O=Cc1ccc(-c2ccn[nH]2)o1`, the Activity is 93%.

Turning to `O=Cc1ccc(Br)o1`, the Activity stood at 127%.

As for `O=Cc1ccc(C#Cc2ccccc2)s1`, the Activity is 90%.

With `O=Cc1ccc(I)o1`, the Activity was determined as 115%.

With `O=Cc1ccc([N+](=O)[O-])cc1`, the Activity is 113%.

In the case of `O=Cc1ccc2ccccc2n1`, the Activity was 114%.

With `O=Cc1ccc[nH]1`, the Activity stood at 107%.

Take `O=Cc1cccc(-c2ccc(Cl)cc2)c1`: the Activity was found to be 108%.

As for `O=Cc1cccc(-c2ccc(F)cc2)c1`, the Activity was found to be 122%.

For the compound `O=Cc1cccc(-c2ccccc2)c1`, the Activity is 111%.

Turning to `O=Cc1cccc(Oc2ccccc2)c1`, the Activity came to 109%.

On to `O=Cc1ccccc1-c1cc(F)cc(F)c1`, for which the Activity amounted to 112%.

On to `O=Cc1ccccc1-c1cc(F)ccc1F`, for which the Activity amounted to 98%.

Regarding `O=Cc1ccccc1-c1ccc(F)cc1F`, the Activity was found to be 97%.

Regarding `O=Cc1ccccc1-c1cccc(F)c1F`, the Activity is 107%.

For `O=Cc1ccccc1-c1cccnc1`, the Activity was found to be 119%.

As to `O=Cc1ccccc1-c1cccs1`, the Activity was 107%.

With `O=Cc1ccccc1-c1ccsc1`, the Activity is 106%.

In the case of `O=Cc1ccccc1-n1cccc1`, the Activity turned out to be 92%.

On to `O=Cc1cccn1-c1ccc(C(F)(F)F)cc1`, for which the Activity was determined as 87%.

For the compound `O=Cc1ccco1`, the Activity was found to be 107%.

As for `O=Cc1cccs1`, the Activity turned out to be 118%.

With `O=Cc1ccnc2ccccc12`, the Activity stood at 100%.

Regarding `O=Cc1cnc(-c2ccc3ccccc3c2)nc1`, the Activity was determined as 110%.

Consider `O=Cc1cnc(-c2cccc3ccccc23)nc1`, for which the Activity is 124%.

With `O=Cc1cnc(-c2ccccc2)nc1`, the Activity stood at 113%.

For the compound `O=Cc1cnc(-c2ccccc2F)nc1`, the Activity worked out at 116%.

For `O=Cc1cnc(-c2ccccn2)nc1`, the Activity was found to be 106%.

Take `O=Cc1cnc(-c2ccco2)nc1`: the Activity turned out to be 118%.

For the compound `O=Cc1cnc(-c2cccs2)nc1`, the Activity came out at 103%.

For `O=Cc1cnc(N2CCCCC2)nc1`, the Activity amounted to 108%.

For `O=Cc1cnc(NCc2ccccc2)nc1`, the Activity was 118%.

As for `O=Cc1cnc(SCc2ccccc2)nc1`, the Activity amounted to 116%.

`O=Cc1cncnc1`: the Activity came out at 118%.

For the compound `O=Cc1csc2ccccc12`, the Activity turned out to be 77%.

For `O=Cc1sccc1-c1ccc(C(F)(F)F)cc1C(F)(F)F`, the Activity was 129%.

In the case of `O=Cc1sccc1-c1ccc(Cl)cc1`, the Activity was 113%.

In the case of `O=Cc1sccc1-c1ccc(Cl)cc1Cl`, the Activity is 116%.

`O=Cc1sccc1-c1ccc(F)cc1F`: the Activity worked out at 118%.

For `O=Cc1sccc1-c1ccccc1`, the Activity is 113%.

As to `O=Cc1sccc1-c1ccccc1Cl`, the Activity came out at 121%.

In the case of `O=Cc1sccc1-c1ccccc1F`, the Activity is 121%.

Regarding `O=Cc1sccc1-n1cccc1`, the Activity is 82%.

For `COc1ccc(/C=N/NC[C@@H]2CNC[C@H](C(=O)O)C2)cc1` (racemic), the Activity was 85%.

`Cc1ccsc1-c1sc(/C=N/NC[C@@H]2CNC[C@H](C(=O)O)C2)cc1C` (racemic): the Activity was 74%.

Turning to `O=C(O)[C@H]1CNC[C@@H](CN/N=C/c2ccc(-c3ccccc3OC(F)(F)F)o2)C1` (racemic), the Activity is 66%.

As for `O=C(O)[C@H]1CNC[C@@H](CN/N=C/c2ccc(C#Cc3ccccc3)s2)C1` (racemic), the Activity came to 51%.

Take `O=C(O)[C@H]1CNC[C@@H](CN/N=C/c2ccc3ccccc3n2)C1` (racemic): the Activity worked out at 81%.

With `O=C(O)[C@H]1CNC[C@@H](CN/N=C/c2cccc(Oc3ccccc3)c2)C1` (racemic), the Activity worked out at 46%.

As for `O=C(O)[C@H]1CNC[C@@H](CN/N=C/c2ccccc2-n2cccc2)C1` (racemic), the Activity was 91%.

Consider `O=C(O)[C@H]1CNC[C@@H](CN/N=C/c2cccn2-c2ccc(C(F)(F)F)cc2)C1` (racemic), for which the Activity was found to be 75%.

Turning to `O=C(O)[C@H]1CNC[C@@H](CN/N=C/c2ccnc3ccccc23)C1` (racemic), the Activity stood at 74%.

As for `O=C(O)[C@H]1CNC[C@@H](CN/N=C/c2csc3ccccc23)C1` (racemic), the Activity was 82%.

Consider `O=C(O)[C@H]1CNC[C@@H](CN/N=C/c2sccc2-n2cccc2)C1` (racemic), for which the Activity was determined as 86%.
